Results taken from ChEMBL document CHEMBL1153361, “Synthesis and in vitro characterization of radioiodinatable benzodiazepines selective for type 1 and type 2 cholecystokinin receptors” (J Med Chem, 2009).
Calls of active or inactive are those of the source. No cut-off for these calls is given here.

Tests used:
[1] = target: T1, Cholecystokinin receptor type A (Homo sapiens, UniProt P32238); experiment: Binding affinity to human CCK1 receptor expressed in CHO cell membrane by saturation binding assay; type: cell membranes
T1 sequence (P32238 whole entry): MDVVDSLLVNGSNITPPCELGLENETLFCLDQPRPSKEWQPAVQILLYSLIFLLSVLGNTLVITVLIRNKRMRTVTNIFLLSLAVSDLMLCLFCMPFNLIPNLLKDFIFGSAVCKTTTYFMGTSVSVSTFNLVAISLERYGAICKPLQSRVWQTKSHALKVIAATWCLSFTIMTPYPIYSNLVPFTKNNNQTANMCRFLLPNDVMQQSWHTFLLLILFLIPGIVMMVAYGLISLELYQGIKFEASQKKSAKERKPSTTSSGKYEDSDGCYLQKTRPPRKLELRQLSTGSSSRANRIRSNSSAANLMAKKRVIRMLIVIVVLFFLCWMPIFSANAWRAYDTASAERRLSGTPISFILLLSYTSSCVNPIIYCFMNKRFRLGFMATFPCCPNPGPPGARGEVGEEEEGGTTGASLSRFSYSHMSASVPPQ
In short: (§1)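 Membranes (5–10 µg protein) from CHO cells stably expressing human CCK1 or CCK2 receptor, incubated with increasing radioligand in KRH pH 7.4 with 0.2% BSA and 0.01% soybean trypsin inhibitor, 1 h at room temperature. Nonspecific binding taken with 1 µM cold homolog. Filtration, gamma counting. Kd and Bmax fitted in LIGAND.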

[2] = target: T1, Cholecystokinin receptor type A; experiment: biochemical
[3] = target: T2, Gastrin/cholecystokinin type B receptor (Homo sapiens, UniProt P32239); experiment: (§2) Displacement of [125I](R)-1-(3-iodophenyl)-3-(1-methyl-2-oxo-5-phenyl-2,3-dihydro-1Hbenzo[e][1,4]diazepin-3-yl)urea from human CCK2 receptor expressed in CHO cells by gamma spectrometry; type: cell-based
T2 sequence (P32239 whole entry): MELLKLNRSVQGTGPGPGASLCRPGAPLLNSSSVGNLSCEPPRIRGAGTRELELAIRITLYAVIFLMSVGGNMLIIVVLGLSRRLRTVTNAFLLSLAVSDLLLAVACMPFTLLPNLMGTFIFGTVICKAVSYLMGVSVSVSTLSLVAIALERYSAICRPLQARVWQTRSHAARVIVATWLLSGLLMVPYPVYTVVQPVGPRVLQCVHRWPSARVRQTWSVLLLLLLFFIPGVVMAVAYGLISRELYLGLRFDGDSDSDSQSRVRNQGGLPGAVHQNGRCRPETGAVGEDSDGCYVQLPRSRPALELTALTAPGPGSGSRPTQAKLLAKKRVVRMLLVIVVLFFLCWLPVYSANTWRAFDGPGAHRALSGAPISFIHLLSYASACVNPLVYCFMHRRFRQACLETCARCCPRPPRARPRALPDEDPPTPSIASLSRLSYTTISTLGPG
In short: (§3)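 Homologous competition in membranes (5–10 µg protein) from CHO cells expressing human receptor. 10 pM radioligand (about 20,000 cpm) plus cold ligand 0–1 µM in KRH with 0.2% BSA and 0.01% soybean trypsin inhibitor, 1 h at room temperature. Filtration, gamma counting. Ki fitted by LIGAND nonlinear least squares. Duplicate/triplicate, ≥3 independent experiments.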

[4] = target: T3, Gastrin/cholecystokinin type B receptor (Homo sapiens) (UniProt P32239); experiment: Binding affinity to CCK2 receptor in human gastrointestinal stromal tumor in presence of CCK1 antagonist L364718; settings: tested as the 125I-labelled form
T3 sequence (whole entry): T2 sequence (P32239 whole entry)

[5] = target: T3, Gastrin/cholecystokinin type B receptor (Homo sapiens); experiment: Displacement of [125I]CCK from CCK2 receptor in human muscular layer of gall bladder assessed as binding density per mg of tissue by autoradiography; type: tissue-based; settings: tested as the 125I-labelled form
[6] = target: T3, Gastrin/cholecystokinin type B receptor (Homo sapiens); experiment: Binding affinity to CCK2 receptor in human gastrointestinal stromal tumor in presence of (R)-1-(3-iodophenyl)-3-(1-methyl-2-oxo-5-phenyl-2,3-dihydro-1Hbenzo[e][1,4]diazepin-3-yl)urea; settings: tested as the 125I-labelled form
[7] = target: T3, Gastrin/cholecystokinin type B receptor (Homo sapiens); experiment: Displacement of [125I]CCK from CCK2 receptor in human medullary thyroid carcinoma assessed as binding density per mg of tissue by autoradiography; settings: tested as the 125I-labelled form
[8] = target: T3, Gastrin/cholecystokinin type B receptor (Homo sapiens); experiment: Binding affinity to CCK2 receptor in human gastrointestinal stromal tumor in presence of CCK8; settings: tested as the 125I-labelled form
[9] = target: T3, Gastrin/cholecystokinin type B receptor (Homo sapiens); experiment: as §2; type: cell-based; settings: tested as the 125I-labelled form; in short: as §3
[10] = target: T3, Gastrin/cholecystokinin type B receptor (Homo sapiens); experiment: Antagonist activity at human CCK2 receptor expressed in CHO cells assessed as inhibition of CCK8-stimulated intracellular calcium response preincubated for 100 seconds before CCK8 challenge; type: functional, cell-based
In short: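 Fura-2 AM-loaded (5 μM, 30 min, 37 °C) CHO cells stably expressing human receptor, about 2 million per measurement. Cells were pre-incubated 100 s with increasing ligand concentrations, then stimulated with CCK-8 (final 10^-9 M) at 37 °C. Ratiometric read-out with excitation at 340/380 nm and emission at 520 nm, collected over 300 s. Means of 3 independent experiments.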

[11] = target: T3, Gastrin/cholecystokinin type B receptor (Homo sapiens); experiment: Induction of receptor internalization in YFP-tagged human CCK2 receptor expressed in CHO cells at 100 nM after 90 mins; type: cell-based
In short: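 CHO cells stably expressing YFP-tagged receptor, grown ≥48 h on coverslips, bound with 100 nM ligand at 4 °C for 90 min in PBS with 0.08 mM CaCl2 and 0.1 mM MgCl2. After washing, cells were warmed to 37 °C for varying times, fixed in 2% paraformaldehyde, and imaged by confocal microscopy for surface versus internal YFP (ex 488, em >505 nm).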

[12] = target: T3, Gastrin/cholecystokinin type B receptor (Homo sapiens); experiment: Agonist activity at human CCK2 receptor expressed in CHO cells assessed as stimulation of intracellular calcium response; type: functional, cell-based
In short: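 CHO cells stably expressing human receptor, detached non-enzymatically, loaded with 5 μM Fura-2 AM for 30 min at 37 °C in serum-free Ham's F12. About 2 million cells per measurement were stimulated with test ligand (10 pM to 10 μM) at 37 °C. Fluorescence was read with excitation at 340/380 nm and emission at 520 nm over 300 s. Three independent experiments.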

[13] = target: T2, Gastrin/cholecystokinin type B receptor; experiment: Binding affinity to human CCK2 receptor expressed in CHO cell membrane by saturation binding assay; type: cell membranes; in short: as §1

Structure (SMILES)	Ki [2]	Ki [3]	Activity [9]	Activity [10]	Activity [12]	also measured
CN1C(=O)[C@@H](NC(=O)Nc2cccc([125I])c2)N=C(c2ccccc2)c2ccccc21	174 nM	1 nM				Kd [1]: 1.15 nM
CN1C(=O)[C@H](NC(=O)Nc2cccc(I)c2)N=C(c2ccccc2)c2ccccc21			Dose-dependent effect	Dose-dependent effect	inactive	Activity [4]: inactive; Activity (disintegrations/minute) [5]: 970; Activity [6]: inactive; Activity (disintegrations/minute) [7]: 602; Activity [8]: inactive; Activity [11]: Active
CN1C(=O)[C@H](NC(=O)Nc2cccc([125I])c2)N=C(c2ccccc2)c2ccccc21	3.72 nM	537 nM				Kd [13]: 2.95 nM
CN1C(=O)[C@@H](NC(=O)Nc2cccc(I)c2)N=C(c2ccccc2)c2ccccc21			Dose-dependent effect	Dose-dependent effect	inactive	
